Results from different studies.
Lines come from different studies, so protocols differ.
Organism: Enterococcus faecalis
Observed: microbial growth

With Clc1ccc(-c2nc3ccccc3[nH]2)cc1Cl the MIC was 32 µg/mL (broth dilution; ATCC29212).
The MIC of C/C=C(\C)c1cc(OC(=O)c2c(O)c(C)c(O)c(Cl)c2/C(C)=C/C)c(C)c(O)c1C(=O)O is reported as 64 µg/mL (broth dilution; ATCC29212).
For CCn1cc(C(=O)O)c(=O)c2cc(F)c(N3CCNCC3)cc21, the MIC was less than 5 µg/mL (broth dilution; ATCC14506; 18 h).
The MIC of CSc1ccc(-c2nc3ccccc3[nH]2)cc1 is reported as 64 µg/mL (broth dilution; ATCC29212).
For Cc1ccc(C)n1-c1ccc(-c2nnco2)cc1, the MIC was 2 µg/mL (broth dilution; ATCC14506; 18 h).
With COc1ccc(-c2nc3ccc(C)cc3[nH]2)cc1OC the MIC was 128 µg/mL (broth dilution; ATCC29212).
With Cc1ccc(C)n1-c1ccc(-c2nnc(-c3ccccc3Cl)[nH]2)cc1 the MIC was 16 µg/mL (broth dilution; ATCC14506; 18 h).
CN[C@H](CC(C)C)C(=O)N[C@H]1C(=O)N[C@@H](CC(N)=O)C(=O)N[C@H]2C(=O)N[C@H]3C(=O)N[C@H](C(=O)N[C@H](C(=O)O)c4cc(O)cc(O)c4-c4cc3ccc4O)[C@H](O)c3ccc(c(Cl)c3)Oc3cc2cc(c3O[C@@H]2O[C@H](CO)[C@@H](O)[C@H](O)[C@H]2O[C@H]2C[C@](C)(N)[C@H](O)[C@H](C)O2)Oc2ccc(cc2Cl)[C@H]1O has an MIC of 2 µg/mL (broth dilution; ATCC29212).
Cc1ccc2nc(-c3ccc([N+](=O)[O-])cc3)n(Cc3ccccc3)c2c1 has an MIC of 8 µg/mL (broth dilution; ATCC29212).
C/C(O)=C1\C(=O)C(CC(C)C)N(C(=O)CCCCCc2ccccc2)C1=O (centres unmarked) gave an MIC of less than 0.7 µg/mL (broth dilution; ATCC33186).
With Cc1ccc(C)n1-c1ccc(-c2n[nH]c(=S)[nH]2)cc1 the MIC was 4 µg/mL (broth dilution; ATCC14506; 18 h).
The MIC of C/C=C(\C)c1cc(O)c(C)c(OC(=O)c2c(C)cc(O)c(Cl)c2O)c1 is reported as 8 µg/mL (broth dilution; ATCC29212).
Clc1ccc(Cn2c(-c3ccc(Cl)cc3)nc3ccccc32)cc1 has an MIC of 16 µg/mL (broth dilution; ATCC29212).
With O=C(O)c1cn(C2CC2)c2cc(N3CCNCC3)c(F)cc2c1=O the MIC was less than 5 µg/mL (broth dilution; ATCC14506; 18 h).
CC1(C)S[C@@H]2[C@H](NC(=O)[C@H](N)c3ccccc3)C(=O)N2[C@H]1C(=O)O gave an MIC of 2 µg/mL (broth dilution; ATCC29212).
C/C(=C\c1ccc(C#N)cc1)C(=O)Nc1ccc(C(=O)N[C@@H](CC(N)=O)C(=O)Nc2ccc(C(=O)Nc3ccc(C(=O)Nc4ccc(C(=O)O)cc4)c(O)c3OC(C)C)cc2)cc1 gave an MIC of 0.5 µg/mL (ATCC29212).
With Cc1ccc2nc(-c3c4ccccc4cc4ccccc34)[nH]c2c1 the MIC was 64 µg/mL (broth dilution; ATCC29212).
For CO[C@@H](C(N)=O)[C@H](NC(=O)c1ccc(NC(=O)c2ccc(C#N)cc2)cc1)C(=O)Nc1ccc(C(=O)Nc2ccc(C(=O)Nc3ccc(C(=O)O)cc3)c(O)c2OC(C)C)cc1, the MIC was 0.125 µg/mL (ATCC29212).
The MIC of Cc1ccc(C)n1-c1ccc(-c2nnc(-c3ccc(N(C)C)cc3)[nH]2)cc1 is reported as 31.2 µg/mL (broth dilution; ATCC14506; 18 h).
O=C(Nc1ccc2c(c1)OC(F)(F)O2)Nc1ccc(Cl)c(C(F)(F)F)c1 gave an MIC of 3 µM.
